Read-outs that look alike come from different tables or passages of the source.
How the values were obtained:
SiHa = test: CellTiter-Glo cytotoxicity assay, SiHa; type: cell-based; details: Homo sapiens
Summary of the method: (§1)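 About 5,000 cells/well were dosed either continuously or for a 1 h pulse. After the pulse, cells were washed with pre-warmed medium and kept drug-free. Viability was read by CellTiter-Glo luminescence 72 h after dosing began. IC50 was the half-maximal growth-inhibiting concentration.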

HCT-116 = test: CellTiter-Glo cytotoxicity assay, HCT-116; type: cell-based; details: Homo sapiens
Summary of the method: as §1

SKNSH = test: CellTiter-Glo cytotoxicity assay, SKNSH; type: cell-based; details: Homo sapiens, SK-N-SH
Summary of the method: as §1

cancer cell lines = test: CellTiter-Glo cytotoxicity assay, cancer cell lines in general; type: cell-based, human
Summary of the method: as §1

[1] = test system: various cancer cell lines; details: read-out: IC50 against various cancer cell lines; in vitro; cited from earlier work
SiHa cells = test: Caspase Glo 3/7 assay, SiHa; type: cell-based, human; details: 10 or 30 μM with 50 nM compound 3, 72 hours
[2] = test system: MRC5, WI-38 and IMR-90 normal lung fibroblast cell lines; test: Caspase Glo 3/7 assay, normal lung fibroblasts; type: cell-based, human; details: control, 1 microM for 72 hours

**Q.** Which results are given for `CCC(=C/[C@H](C)C/C=C/C(C)=C/[C@@H](C)C(=O)[C@@H](C)[C@H](O)[C@@H](C)C/C(C)=C/C(=O)O)/C=C/[C@@H]1OC(=O)C=C[C@@H]1C` [Leptomycin B]?
**A.** IC50 (SiHa; 72 h, read-out: SiHa (IC50 nM) 72h): 0.4 nM; IC50 (SiHa; read-out: SiHa (IC50 nM) 1h): 2.1 nM; IC50 (HCT-116; HCT-116, 72 h, read-out: HCT-116 (IC50 nM) 72h): 0.3 nM; IC50 (HCT-116; HCT-116, read-out: HCT-116 (IC50 nM) 1h): 4.3 nM; IC50 (SKNSH; 72 h, read-out: SKNSH (IC50 nM) 72h): 0.4 nM; IC50 (SKNSH; read-out: SKNSH (IC50 nM) 1h): 4.1 nM; IC50 (cancer cell lines; Homo sapiens, read-out: IC50, one hour exposure): < 5 nM; IC50, 72 hour exposure (cancer cell lines; most cancer cell lines, 72 hour exposure): sub-nanomolar; IC50 [1]: 0.1 to 10 nM

**Q.** For `Cc1ccc(C(=O)Cn2c3c(sc2=N)CCCC3)cc1` [pifithrin-alpha], which “Effect on compound 3-induced apoptosis (caspase 3/7)” value (SiHa cells) is on record?
**A.** blocked compound 3-induced apoptosis

**Q.** With `CN[C@@H]1C[C@H]2O[C@@](C)([C@@H]1OC)n1c3ccccc3c3c4c(c5c6ccccc6n2c5c31)C(=O)NC4` [staurosporine] as the molecule, how does the “Caspase 3/7 activation” value [2] read?
**A.** dramatic induction of caspases

— article PMC2635062 (Cancer research, 2009)
